Data reported in ChEMBL document CHEMBL1153004, “Bis-14-membered ring diketal diamines: synthesis and evaluation of their anti-HIV and anti-tumoral activities” (Eur J Med Chem, 2009).

Tests used:
[1] = system: Human immunodeficiency virus 1; experiment: Antiviral activity against HIV1 3B in human MT4 cells assessed as inhibition of viral replication; type: functional, organism-based; conditions: Human immunodeficiency virus 1, 3B
Summary of the method: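 MT-4 cells in RPMI 1640 with 10% FCS at 37 °C, 5% CO2, infected with HIV-1 IIIB at 5 TCID50. After 30 min adsorption, cells were washed and resuspended at 10^5 cells/mL with serial compound dilutions. Inhibition of virus-induced cytopathogenicity was read after 5 days. IC50 came from a median-effect plot; mean of 2 experiments.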

[2] = Cytotoxicity against human MT4 cells by MTT assay; type: cell-based
Summary of the method: (§1)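 Uninfected cells were incubated in parallel with a range of compound concentrations. Viability was read by MTT reduction to formazan, OD 540 nm. CC50 was calculated with the same median-effect program used for IC50. Mean of 2 separate experiments.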

[3] = system: Human immunodeficiency virus 1; experiment: Antiviral activity against HIV1 LAI in human CEM-SS cells assessed as inhibition of viral replication; type: functional, organism-based; conditions: Human immunodeficiency virus 1, LAI
Summary of the method: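 CEM-SS cells in RPMI 1640 with 10% FCS at 37 °C, 5% CO2, infected with HIV-1 LAI at 20 TCID50. After 30 min adsorption, cells were washed and resuspended at 10^5 cells/mL with serial compound dilutions. After 5 days, reverse transcriptase activity of released virus particles was measured. IC50 came from a median-effect plot; mean of 2 experiments.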

[4] = Cytotoxicity against human CEM-SS cells by MTT assay; type: cell-based; summary of the method: as §1
KB [5] = experiment: Antiproliferative activity against human KB cells at 10 uM after 3 hrs by MTS assay; type: functional
Summary of the method: (§2)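 Medium was DMEM-Glutamax for KB and HepG2 and RPMI 1640 for the other lines, each with 10% FCS, at 37 °C, 5% CO2. Cells were seeded at 500–800 per well and left to adhere for 24 h. Compounds in DMSO were added at 10^-5 M final, with 3 h exposure. Readout was MTS absorbance versus control wells after blank subtraction; triplicate.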

SF-268 = experiment: Antiproliferative activity against human SF268 cells at 10 uM after 3 hrs by MTS assay; type: functional; conditions: SF-268, 3 h; summary of the method: as §2
HL-60 [6] = experiment: Antiproliferative activity against human HL60 cells at 10 uM after 3 hrs by MTS assay; type: functional; conditions: HL-60, 3 h; summary of the method: as §2
MCF7 [7] = experiment: Antiproliferative activity against human MCF7 cells at 10 uM after 3 hrs by MTS assay; type: functional; conditions: MCF7, 3 h; summary of the method: as §2
MCF7 [8] = experiment: Antiproliferative activity against human multidrug-resistant MCF7 cells at 10 uM after 3 hrs by MTS assay; type: functional; conditions: MCF7, 3 h; summary of the method: as §2
HCT-116 [9] = experiment: Antiproliferative activity against human HCT116 cells at 10 uM after 3 hrs by MTS assay; type: functional; conditions: HCT-116, 3 h; summary of the method: as §2
A549 = experiment: Antiproliferative activity against human A549 cells at 10 uM after 3 hrs by MTS assay; type: functional; conditions: A549, 3 h; summary of the method: as §2
PC-3 [10] = experiment: Antiproliferative activity against human PC3 cells at 10 uM after 3 hrs by MTS assay; type: functional; conditions: PC-3, 3 h; summary of the method: as §2
SK-OV-3 = experiment: Antiproliferative activity against human SKOV3 cells at 10 uM after 3 hrs by MTS assay; type: functional; conditions: SK-OV-3, 3 h; summary of the method: as §2
HepG2 = experiment: Antiproliferative activity against human HepG2 cells at 10 uM after 3 hrs by MTS assay; type: functional; conditions: HepG2, 3 h; summary of the method: as §2
KB [11] = experiment: Cytotoxicity against human KB cells after 3 hrs by MTS assay; type: functional, cell-based; summary of the method: as §2
HL-60 [12] = experiment: Cytotoxicity against human HL60 cells after 3 hrs by MTS assay; type: functional, cell-based; conditions: HL-60, 3 h; summary of the method: as §2
MCF7 [13] = experiment: Cytotoxicity against human MCF7 cells after 3 hrs by MTS assay; type: functional, cell-based; conditions: MCF7, 3 h; summary of the method: as §2
HCT-116 [14] = experiment: Cytotoxicity against human HCT116 cells after 3 hrs by MTS assay; type: functional, cell-based; conditions: HCT-116, 3 h; summary of the method: as §2
PC-3 [15] = experiment: Cytotoxicity against human PC3 cells after 3 hrs by MTS assay; type: functional, cell-based; conditions: PC-3, 3 h; summary of the method: as §2

Row | IC50 [1] | IC50 [3] | Compound | CC50 [2] | CC50 [4] | inhibition at 10 µM (KB [5]) | inhibition at 10 µM (SF-268) | inhibition at 10 µM (HL-60 [6]) | inhibition at 10 µM (MCF7 [7]) | inhibition at 10 µM (MCF7 [8]) | inhibition at 10 µM (HCT-116 [9]) | inhibition at 10 µM (A549) | inhibition at 10 µM (PC-3 [10]) | inhibition at 10 µM (SK-OV-3) | inhibition at 10 µM (HepG2) | IC50 (KB [11]) | IC50 (HL-60 [12]) | IC50 (MCF7 [13]) | IC50 (HCT-116 [14]) | IC50 (PC-3 [15])
1 | > 100 µM | > 100 µM | CO[C@H]1CCN(Cc2ccc(CN3CCO[C@H](OC)CC(=O)NCCO[C@@H](OC)CC3)cc2)CCO[C@H](OC)CC(=O)NCCO1 (relative stereo) | > 100 µM | > 100 µM | 0% | 0% | 10% | 13% | 2% | 7% | 0% | 0% | 0% | 4% | – | – | – | – | –
2 | > 7.8 µM | 8.65 µM | CO[C@H]1CC(=O)N[C@H](c2ccccc2)CO[C@H](OC)CCN(Cc2ccc(CN3CC[C@@H](OC)OC[C@@H](c4ccccc4)NC(=O)C[C@H](OC)OC[C@H]3c3ccccc3)cc2)[C@H](c2ccccc2)CO1 | 7.8 µM | > 10 µM | 47% | 27% | 54% | 45% | 14% | 47% | 33% | 51% | 38% | 27% | 10 µM | 10 µM | 10 µM | 10 µM | 10 µM
3 | 0.41 µM | 0.32 µM | c1cc(CN2CCCNCCNCCCNCC2)ccc1CN1CCCNCCNCCCNCC1 [PLERIXAFOR] | 6.5 µM | > 5 µM | – | – | – | – | – | – | – | – | – | – | – | – | – | – | –
4 | > 10 µM | > 10 µM | CO[C@@H]1CCN(Cc2ccc(CN3CC[C@@H](OC)OC[C@@H](c4ccccc4)NC(=O)C[C@@H](OC)OC[C@H]3c3ccccc3)cc2)[C@H](c2ccccc2)CO[C@H](OC)CC(=O)N[C@H](c2ccccc2)CO1 | > 10 µM | > 10 µM | 12% | 14% | 31% | 25% | 8% | 21% | 17% | 15% | 18% | 0% | – | – | – | – | –
